# In ChEMBL document CHEMBL4004827, “Exploration of DAPI analogues: Synthesis, antitrypanosomal activity, DNA binding and fluorescence properties” (Eur J Med Chem, 2017):
# The source made the active and inactive calls. No cut-off for these calls is given here.
# How the values were obtained:
# [1] = Binding affinity to poly(dA-dT)n DNA (unknown origin) assessed as change in melting temperature at 0.3 molar ratio of compound:DNA by spectrophotometric analysis
# Outline: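 Thermal melting with poly(dA-dT) in CAC 10 buffer (10 mM cacodylic acid, 1 mM EDTA, 100 mM NaCl, pH 7.0), 1 cm quartz cuvettes, heated at 0.5 °C/min. DNA concentration set by absorbance at 260 nm; 0.3 mol compound per mol DNA, DNA alone as control. Tm taken from peak of first-derivative (dA/dT) curve; ΔTm = Tm complex − Tm free DNA.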
# [2] = Binding affinity to poly(dA-dT)n DNA minor groove (unknown origin) assessed as positive induced CD signal at 1:20 to 5:20 molar ratio of compound:DNA by CD spectroscopic analysis
# Outline: (§1)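 CD spectra recorded at 25 °C in MES 10 buffer (10 mM MES, 100 mM NaCl, 1 mM EDTA) over a series of compound-to-DNA ratios.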
# L6 = test: Cytotoxicity against rat L6 cells; assay type: cell-based
# [3] = tested on: Trypanosoma brucei rhodesiense; test: Antitrypanosomal activity against Trypanosoma brucei rhodesiense STIB900 bloodstream forms after 70 hrs by Alamar blue assay; assay type: functional; conditions: STIB900, 70 h
# Outline: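 In vitro viability assay on T. b. rhodesiense strain STIB900; values are the average of duplicate determinations.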
# [4] = Selectivity index, ratio of IC50 for rat L6 cells to IC50 for Trypanosoma brucei rhodesiense STIB900 bloodstream forms; assay type: toxicity; conditions: read-out: Ratio IC50
# Outline: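 Selectivity index calculated as IC50 in L6 cells divided by IC50 against T. b. rhodesiense STIB900.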
# [5] = tested on: Trypanosoma brucei rhodesiense; test: Antitrypanosomal activity against Trypanosoma brucei rhodesiense STIB900 infected in NMRI mouse assessed as aparasitemic mouse at 5 mg/kg, ip for 4 consecutive days starting from day 3 post infection measured up to day 60 post infection relative to control; assay type: functional
# Outline: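 STIB900 acute-stage mouse model of T. b. rhodesiense infection; compound given intraperitoneally at 5 mg/kg daily for four consecutive days (4 × 5 mg/kg), 4 infected mice per group; cure rate reported as mice cured out of 4.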
# [6] = tested on: Trypanosoma brucei rhodesiense; test: Potency index, ratio of DAPI IC50 to compound IC50 for Trypanosoma brucei rhodesiense STIB900 bloodstream forms; assay type: functional
# Mus musculus = test: Toxicity in NMRI mouse infected with Trypanosoma brucei rhodesiense STIB900 assessed as death at 5 mg/kg, ip for 4 consecutive days starting from day 3 post infection; assay type: organism-based; conditions: in vivo
# Outline: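 Acute-stage STIB900 mouse model, four infected mice per compound, given 5 mg/kg intraperitoneally once daily on four consecutive days (4 × 5 mg/kg). Deaths among treated mice were counted out of 4, alongside cure of survivors. Other protocol details follow an earlier report.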
# [7] = Binding affinity to poly(dA-dT)n DNA minor groove (unknown origin) assessed as positive induced CD signal at 1:20 to 8:20 molar ratio of compound:DNA by CD spectroscopic analysis; outline: as §1
ΔTm [1] [°C],Activity [2],IC50 [3] [nM],Activity [7],Compound,IC50 (L6) [µM],selectivity ratio [4],Activity [5],Ratio IC50 [6],Activity (Mus musculus)
21.4,Active,3,–,N=C(N)c1ccc2[nH]c(-c3ccc(C(=N)N)o3)cc2c1,2.7,900,100%,2 - 6,–
12.1,–,5,–,N=C(N)c1ccc2[nH]c(-c3ccc(C(=N)N)nc3)cc2c1,1.8,394,25%,2 - 6,–
> 26,–,5,–,Cc1cc(-c2cc3ccc(C(=N)N)cc3[nH]2)ccc1C(=N)N,15.7,3140,75%,2 - 6,–
22.1,–,24,Active,N=C(N)c1ccc(-c2cc3ccc(C(=N)N)cc3[nH]2)nc1,3.2,133,100%,–,–
> 26,–,4,–,N=C(N)c1ccc(-c2cc3cc(C(=N)N)ccc3[nH]2)nc1,21.3,5320,100%,2 - 6,–
19.2,–,–,–,N=C(N)c1ccc(-c2cc3cc(C(=N)N)ccc3[nH]2)cc1,–,–,–,–,–
10,–,11,–,N=C(N)c1ccc2cc(-c3ccc(C(=N)N)s3)[nH]c2c1,4.5,409,–,2 - 6,–
> 26,Active,6,–,COc1cc(C(=N)N)ccc1-c1cc2ccc(C(=N)N)cc2[nH]1,29.6,4880,100%,2 - 6,–
12.6,–,4870,–,COc1ccc(-c2cc3ccc(C(=N)N)cc3[nH]2)cc1,29,6,–,–,–
15.3,–,3,–,N=C(N)c1ccc2cc(-c3ccc(C(=N)N)nc3)[nH]c2c1,2,667,25%,2 - 6,–
15.3,–,3,–,Cc1cc(-c2cc3cc(C(=N)N)ccc3[nH]2)ccc1C(=N)N,23.5,7830,75%,2 - 6,–

Compound,ΔTm [1] [°C],Activity [2],IC50 [3] [nM],Activity [7],IC50 (L6) [µM],selectivity ratio [4],Activity [5],Ratio IC50 [6],Activity (Mus musculus)
N=C(N)c1ccc2cc(-c3ccc(C(=N)N)o3)[nH]c2c1,11,–,9,–,7.2,800,inactive,2 - 6,Toxic
N=C(N)c1ccc(-c2cc3ccc(C(=N)N)cc3[nH]2)cc1 [DAPI],> 27,Active,–,–,–,48,–,–,–
